Test results: the M2OR odorant receptor database
Residue numbers refer to the chain shown, from its start.

Columns and labels:
Conditions in all cases: stereoisomer not certain
OR2W1 [1] = tested on: T1, OR2W1
T1 sequence (whole entry): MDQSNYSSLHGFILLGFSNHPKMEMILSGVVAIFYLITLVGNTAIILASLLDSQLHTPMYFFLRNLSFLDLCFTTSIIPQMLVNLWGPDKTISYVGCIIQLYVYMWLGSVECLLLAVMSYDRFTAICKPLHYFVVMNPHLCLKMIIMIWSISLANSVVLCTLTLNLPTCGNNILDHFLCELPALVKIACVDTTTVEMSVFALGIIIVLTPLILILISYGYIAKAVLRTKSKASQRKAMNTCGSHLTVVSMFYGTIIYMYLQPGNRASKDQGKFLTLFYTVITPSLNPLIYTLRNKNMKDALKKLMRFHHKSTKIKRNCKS
Summary of the method: (§1)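 Values were gathered from published papers (main text and supplementary material), with extra details requested from the original authors when needed, and checked for typos and inconsistencies. Each receptor–molecule pair is called responsive (active) if the original authors judged the measured signal statistically different from baseline, and non-responsive (inactive) otherwise. Assay methods varied by source, often transient mammalian cell-line luciferase assays. Recorded details include cell line, G-protein, co-transfected protein and tags.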

OR2W1 [2] = tested on: T2, OR2W1; remark: listed apart in the source
T2 sequence (whole entry): T1 sequence (whole entry) with M81V, N296D
Summary of the method: as §1

OR2W1 (Homo sapiens) = target: T3, OR2W1 (Homo sapiens) (UniProt Q9Y3N9)
T3 sequence (whole entry): T1 sequence (whole entry) with N296D
Summary of the method: as §1

Compound	odorant receptor agonist call (OR2W1 [1])	odorant receptor agonist call (OR2W1 [2])	odorant receptor agonist call (OR2W1 (Homo sapiens))
CCCC(S)CCOC(C)=O (configuration not stated)	active	active	–
CCCCCC(=O)C(C)C(C)=O (configuration not stated)	active	active	–
CCCCCCO	active	inactive	active
CCOC(=O)C1CCCCC1	active	inactive	active
CCC=CCCOC(C)=O	active	active	active
CCCCCC1CCC(=O)O1 (configuration not stated)	active	active	active
CCCSSSC	active	active	active
CCCSSSCCC	active	inactive	active
CCCCC1OC(=O)CC1C (configuration not stated)	active	active	active
CCCCCC=CC=O	active	inactive	active
CCCCCc1ccccn1	active	active	active
CCc1cccc(O)c1	active	inactive	active
CCOC(=O)C(C)C	active	inactive	inactive
CCCSSCCC	active	inactive	active
SCc1cccs1	active	active	active
CCCCCCCC1CCC(=O)O1 (configuration not stated)	active	active	active
OCCCc1ccccc1	active	active	active
CCCCCC(C)O (configuration not stated)	active	active	active
CCCCCC=CC=CC=O	active	active	active
CCOC(=O)C=Cc1ccccc1	active	active	active
CCCCC1CCC(=O)O1 (configuration not stated)	active	active	active
C=Cc1ccc(O)cc1	active	active	active
CC1=CCC(C(C)C)C=C1 (configuration not stated)	active	inactive	active
CCCCCC(=O)OCC	active	active	active

Compound	odorant receptor agonist call (OR2W1 [1])	odorant receptor agonist call (OR2W1 [2])	odorant receptor agonist call (OR2W1 (Homo sapiens))
CCOC(=O)CC(C)C	active	inactive	active
CCC=CCCC=O	active	active	active
CC(=O)OCCc1ccccc1	active	active	active
CC(C)(S)CCOC=O	active	active	active
CCOC(=O)c1ccccc1	active	active	active
CCC(C)CO (configuration not stated)	active	active	active
C=CC(=O)CCCCC	active	active	active
CC(C)c1ccc(C=O)cc1	active	active	active
CCCCCCC1CCC(=O)O1 (configuration not stated)	active	active	active
CCCCCC=CCCC=O	active	inactive	active
COc1ccc(C)cc1O	active	inactive	inactive
CC=Cc1ccc(OC)cc1	active	active	active
CCC=CCCC=CCO	active	active	active
CSCc1ccccc1	active	active	active
C=C(C)C1CC=C(C)CC1 (configuration not stated)	active	active	active
c1coc(CSSCc2ccco2)c1	active	active	active
CCCC(=O)OC	active	active	active
SCCc1ccccc1	active	active	active
CC(C)=CCCC(C)=CCO	–	inactive	inactive
CCCCC=CC=CC=O	active	active	active
C=CC(=C)CCC=C(C)C	active	active	active
CCOC(=O)CCSC	active	active	active
CCCCCCCCCC(=O)OCC	active	active	active
CSSCc1ccccc1	active	active	active

Compound	odorant receptor agonist call (OR2W1 [1])	odorant receptor agonist call (OR2W1 [2])	odorant receptor agonist call (OR2W1 (Homo sapiens))
OCC=Cc1ccccc1	active	active	active
CC(=O)OCC=Cc1ccccc1	active	active	active
CC(S)c1ccccc1 (configuration not stated)	active	active	active
CC1=CCC(C(C)(C)S)CC1 (configuration not stated)	active	inactive	active
CCCCCCOC(C)=O	active	active	active
C=C1CCC2(C(C)C)CC12 (configuration not stated)	active	inactive	active
CSCc1ccco1	active	active	active
CCc1ccc(O)cc1	active	active	active
CC(=O)c1cnccn1	active	inactive	active
CCCCCCCC(C)=O	active	active	active
CCCC(S)CCO (configuration not stated)	active	inactive	active
CCCCC=CC=O	active	inactive	active
C=CC(O)CCCCC (configuration not stated)	active	active	active
CCCCC(=O)OCC	active	active	active
CCC(C)COC(C)=O (configuration not stated)	active	active	inactive
CCCC(=O)OCC	active	active	active
CCCCCCC=CC=O	active	active	active
COC(=O)C=Cc1ccccc1	active	active	active
COCCC(C)(C)S	active	inactive	active
CC(=O)c1ccc(C)cc1	active	active	active
OCCc1ccccc1	active	inactive	active
CCCCCCCC(=O)OCC	active	inactive	active
